Data on six compounds can be found in ChEMBL document CHEMBL1137445, “Bioassay-guided fractionation of pterocarpans from roots of Harpalyce brasiliana Benth” (Bioorg Med Chem, 2007).

≈ marks a conversion by molar mass, not a printed value.

The first test concerns MDA-MB-435. Kind of test: Cytotoxicity against human MDA-MB-435 cells by MTT assay.
Conditions: not given
Format: functional, cell-based. An outline of the steps:
(§1)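 Cell lines were from NCI. Viability was read by MTT reduction to formazan. IC50 and 95% confidence interval came from nonlinear regression of three independent experiments.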
(Formazan colour is commonly taken as a measure of viable cells.)
What is called IC50 is the point on the concentration scale where inhibition reaches its midpoint. Take `CC1(C)C=Cc2c(ccc3c2OCC2c4cc5c(cc4OC32)OCO5)O1` (stereo unspecified) [LEIOCARPIN]: inhibition was half-maximal at 13.7 µg/mL (≈ 39.1 µM) (IC50).

In the case of `CC(C)=CCc1c(O)ccc2c1OCC1c3cc4c(cc3OC21)OCO4` (stereo unspecified), the IC50 came out at 4.9 µg/mL (≈ 13.9 µM).

Turning to `C/C(=C\Cc1c(O)ccc2c1OCC1c3cc4c(cc3OC21)OCO4)CO` (stereo unspecified), the IC50 is over 25 µg/mL.

For the compound `COc1cccc2c1C(=O)c1c(O)c3c(c(O)c1C2=O)C[C@@](O)(C(=O)CO)C[C@@H]3O[C@H]1C[C@H](N)[C@H](O)[C@H](C)O1` [DOXORUBICIN], it took […] to reach half-maximal inhibition (IC50).

Compound `CC(CO)CCc1cc2c(cc1O)OCC1c3cc4c(cc3OC21)OCO4` (stereo unspecified) registered an IC50 of 16.9 µg/mL (≈ 45.6 µM).

Compound `Oc1ccc2c(c1)OC[C@H]1c3cc4c(cc3O[C@@H]21)OCO4` [MAACKIAIN] showed an IC50 of 11.5 µg/mL (≈ 40.5 µM).

The next test deals with HCT-8 (human). Kind of test: Cytotoxicity against human HCT-8 cells by MTT assay.
Conditions: not given
The compound `CC1(C)C=Cc2c(ccc3c2OCC2c4cc5c(cc4OC32)OCO5)O1` (stereo unspecified) [LEIOCARPIN] gave an IC50 of 6.9 µg/mL (≈ 19.7 µM).

As to `CC(C)=CCc1c(O)ccc2c1OCC1c3cc4c(cc3OC21)OCO4` (stereo unspecified), the IC50 is 8.5 µg/mL (≈ 24.1 µM).

`C/C(=C\Cc1c(O)ccc2c1OCC1c3cc4c(cc3OC21)OCO4)CO` (stereo unspecified) registered an IC50 of 8.8 µg/mL (≈ 23.9 µM).

`COc1cccc2c1C(=O)c1c(O)c3c(c(O)c1C2=O)C[C@@](O)(C(=O)CO)C[C@@H]3O[C@H]1C[C@H](N)[C@H](O)[C@H](C)O1` [DOXORUBICIN] yielded an IC50 of 0.01 µg/mL (≈ 0.0184 µM).

The compound `CC(CO)CCc1cc2c(cc1O)OCC1c3cc4c(cc3OC21)OCO4` (stereo unspecified) registered an IC50 of 10.8 µg/mL (≈ 29.2 µM). Against the preceding compound, the IC50 is about 1100-fold higher.

`Oc1ccc2c(c1)OC[C@H]1c3cc4c(cc3O[C@@H]21)OCO4` [MAACKIAIN] came in with an IC50 of over 25 µg/mL.

The subject of the next test is Lytechinus variegatus. The test can be described thus: Antimitotic activity against Lytechinus variegatus at primary cleavage stage of egg development.
Conditions: not given
Format: functional, tissue-based. In outline: (§2)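 Eggs were fertilized with diluted sperm in filtered seawater, and fertilization was confirmed by elevation of the vitellin membrane. Compounds were added 5 min after fertilization over a 0.1–100 range. Incubation was at room temperature. Aliquots were fixed in equal-volume 10% formaldehyde at first cleavage, third cleavage and blastula. 100 eggs were scored per concentration for % normal development. IC50 and 95% CI came from nonlinear regression of 3 independent experiments.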
Take `CC1(C)C=Cc2c(ccc3c2OCC2c4cc5c(cc4OC32)OCO5)O1` (stereo unspecified) [LEIOCARPIN]: the IC50 stood at 1.1 µg/mL (≈ 3.14 µM).

`CC(C)=CCc1c(O)ccc2c1OCC1c3cc4c(cc3OC21)OCO4` (stereo unspecified): the IC50 stood at 15.2 µg/mL (≈ 43.1 µM).

As to `C/C(=C\Cc1c(O)ccc2c1OCC1c3cc4c(cc3OC21)OCO4)CO` (stereo unspecified), inhibition was half-maximal at 1.5 µg/mL (≈ 4.07 µM) (IC50). This IC50 is about 10-fold lower than that of the compound before.

`COc1cccc2c1C(=O)c1c(O)c3c(c(O)c1C2=O)C[C@@](O)(C(=O)CO)C[C@@H]3O[C@H]1C[C@H](N)[C@H](O)[C@H](C)O1` [DOXORUBICIN] registered an IC50 of 6.28 µg/mL (≈ 11.6 µM).

Regarding `CC(CO)CCc1cc2c(cc1O)OCC1c3cc4c(cc3OC21)OCO4` (stereo unspecified), the IC50 was 5.18 µg/mL (≈ 14 µM).

The compound `Oc1ccc2c(c1)OC[C@H]1c3cc4c(cc3O[C@@H]21)OCO4` [MAACKIAIN] yielded a half-maximal inhibitory concentration (IC50) of 6.5 µg/mL (≈ 22.9 µM).

For the next test, the system named is Lytechinus variegatus. The test can be described thus: Antimitotic activity against Lytechinus variegatus at blastulae stage of egg development. Format: functional, tissue-based. To be noted: Blastula stage. An outline of the steps:
as §2
With `CC1(C)C=Cc2c(ccc3c2OCC2c4cc5c(cc4OC32)OCO5)O1` (stereo unspecified) [LEIOCARPIN], the midpoint of inhibition, the IC50, lay at 0.2 µg/mL (≈ 0.571 µM).

Turning to `CC(C)=CCc1c(O)ccc2c1OCC1c3cc4c(cc3OC21)OCO4` (stereo unspecified), the IC50 came out at 3.3 µg/mL (≈ 9.36 µM).

`C/C(=C\Cc1c(O)ccc2c1OCC1c3cc4c(cc3OC21)OCO4)CO` (stereo unspecified) gave an IC50 of 0.43 µg/mL (≈ 1.17 µM). This IC50 lies about 7.7-fold lower than the previous one.

On to `COc1cccc2c1C(=O)c1c(O)c3c(c(O)c1C2=O)C[C@@](O)(C(=O)CO)C[C@@H]3O[C@H]1C[C@H](N)[C@H](O)[C@H](C)O1` [DOXORUBICIN], for which 0.54 µg/mL (≈ 0.994 µM) corresponded to half-maximal inhibition (IC50).

`CC(CO)CCc1cc2c(cc1O)OCC1c3cc4c(cc3OC21)OCO4` (stereo unspecified): the IC50 amounted to 1.7 µg/mL (≈ 4.59 µM).

`Oc1ccc2c(c1)OC[C@H]1c3cc4c(cc3O[C@@H]21)OCO4` [MAACKIAIN] showed an IC50 of 4.6 µg/mL (≈ 16.2 µM).

The test system of a further test is HL-60. The test can be described thus: Cytotoxicity against human HL60 cells by MTT assay. Format: functional, cell-based.
Conditions: not given
In outline:
as §1
The compound `CC1(C)C=Cc2c(ccc3c2OCC2c4cc5c(cc4OC32)OCO5)O1` (stereo unspecified) [LEIOCARPIN] had an IC50 of 5.5 µg/mL (≈ 15.7 µM).

`CC(C)=CCc1c(O)ccc2c1OCC1c3cc4c(cc3OC21)OCO4` (stereo unspecified) had an IC50 of 3.1 µg/mL (≈ 8.8 µM).

`C/C(=C\Cc1c(O)ccc2c1OCC1c3cc4c(cc3OC21)OCO4)CO` (stereo unspecified) returned an IC50 of 16.2 µg/mL (≈ 44 µM).

For the compound `COc1cccc2c1C(=O)c1c(O)c3c(c(O)c1C2=O)C[C@@](O)(C(=O)CO)C[C@@H]3O[C@H]1C[C@H](N)[C@H](O)[C@H](C)O1` [DOXORUBICIN], inhibition was half-maximal at 0.02 µg/mL (≈ 0.0368 µM) (IC50).

`CC(CO)CCc1cc2c(cc1O)OCC1c3cc4c(cc3OC21)OCO4` (stereo unspecified) came in with a half-maximal inhibitory concentration (IC50) of over 25 µg/mL.

Compound `Oc1ccc2c(c1)OC[C@H]1c3cc4c(cc3O[C@@H]21)OCO4` [MAACKIAIN] displayed a 50% inhibitory concentration (IC50) of 17.9 µg/mL (≈ 63 µM).

The test system of the next test is Lytechinus variegatus. The test can be described thus: Antimitotic activity against Lytechinus variegatus at tertiary cleavage stage of egg development. Format: functional, tissue-based.
Conditions: not given
In outline:
as §2
In turn, `CC1(C)C=Cc2c(ccc3c2OCC2c4cc5c(cc4OC32)OCO5)O1` (stereo unspecified) [LEIOCARPIN] came in with an IC50 of 0.4 µg/mL (≈ 1.14 µM).

As to `CC(C)=CCc1c(O)ccc2c1OCC1c3cc4c(cc3OC21)OCO4` (stereo unspecified), the IC50 stood at 4.8 µg/mL (≈ 13.6 µM). Against the preceding compound, the IC50 is about 12-fold higher.

Regarding `C/C(=C\Cc1c(O)ccc2c1OCC1c3cc4c(cc3OC21)OCO4)CO` (stereo unspecified), 0.52 µg/mL (≈ 1.41 µM) corresponded to half-maximal inhibition (IC50).

Take `COc1cccc2c1C(=O)c1c(O)c3c(c(O)c1C2=O)C[C@@](O)(C(=O)CO)C[C@@H]3O[C@H]1C[C@H](N)[C@H](O)[C@H](C)O1` [DOXORUBICIN]: it took 0.34 µg/mL (≈ 0.626 µM) to reach half-maximal inhibition (IC50).

`CC(CO)CCc1cc2c(cc1O)OCC1c3cc4c(cc3OC21)OCO4` (stereo unspecified) registered an IC50 of 2.1 µg/mL (≈ 5.67 µM). This IC50 is about 6.2-fold higher than that of the compound before.

Regarding `Oc1ccc2c(c1)OC[C@H]1c3cc4c(cc3O[C@@H]21)OCO4` [MAACKIAIN], the IC50 came out at 4.3 µg/mL (≈ 15.1 µM).
